Results taken from PMC8603004 (EFSA Journal, 2021).
“And” between values parts separate entries of the source, which are not always exact repeats. Identical values can stand only once.

Columns and labels:
[1] = First in vivo toxicokinetic study; design: species or system male Wistar rats; conditions: after 500 mg/kg bw 14C‐3‐NOP
Outline: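 Male Wistar rats received a single oral dose of 500 mg/kg bw 14C-labelled test compound under OECD TG 417 and were killed 48 h post-dose. Total radioactivity was measured in plasma, excreta and selected organs and tissues. Tissue levels were expressed as μg test-compound-eq/g and recovery as % of applied dose.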

[2] = Second in vivo toxicokinetic study, metabolic profile in gut and plasma; design: species or system male Wistar rats; conditions: urine 0 to 2 h of one animal, after 500 mg/kg bw 14C‐3‐NOP
Outline: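 Single oral dose of 500 mg/kg bw 14C-labelled test compound to male Wistar rats. One animal per time point was killed at 1, 2 and 3 h post-dose and blood was collected. Stomach, small intestine, caecum and colon contents were removed for total radioactivity. Metabolites were characterised by NMR and/or LC/MS.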

[3] = ADME of 14C‐3‐NOP following single or multiple oral administration; format: in vivo, rat; conditions: 500 mg/kg 14C‐3‐NOP, 1 h
[4] = tested on: testes and epididymides; Sertoli cells; assay: Mechanistic toxicity studies; design: species or system rats, dogs and non‐human primates
ADME in a lactating goat = format: in vivo
[5] = Second goat experiment, pre‐dosed 5 days; format: in vivo, lactating goat
[6] = ADME in four lactating cows; format: in vivo
[7] = Feeding study 1 in beef cattle, NOPA in plasma; format: in vivo; conditions: bovine, oral, 284 mg/kg
[8] = Tolerance study in dairy cows; format: in vivo; conditions: female, Holstein Friesian, cattle, liver, kidney, muscle, fat, oral
[9] = tested on: Holstein Friesian dairy cows; assay: Tolerance study in dairy cows; format: in vivo
[10] = tested on: Salmonella Typhimurium strains TA1535, TA1537, TA98, TA100, and Escherichia coli strain WP2 uvrA; assay: Bacterial reverse mutation assay of NOPA; format: cell-based; conditions: strains TA1535 and TA100, presence and absence of S9 mix, up to 5,000 μg/plate
Outline: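 Plate-incorporation reverse mutation test on the metabolite in S. Typhimurium TA1535, TA1537, TA98 and TA100 and E. coli WP2 uvrA, with and without liver microsomal activation. Concentrations were 3, 10, 33, 100, 333, 1,000, 2,500 and 5,000 μg/plate. Each concentration and each control was plated in triplicate, and positive and negative controls were included.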

[11] = tested on: whole blood human lymphocytes; assay: In vitro micronucleus test of NOPA; format: cell-based; conditions: 229 to 1,321 μg/mL, with and without metabolic activation
Outline: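 GLP micronucleus test (OECD TG 487) on the metabolite (purity 98.4%) in human whole-blood lymphocytes. Three concentrations from 229 to 1,321 μg/mL (top about 10 mmol/L) were analysed. Treatments were a short exposure (4 + 20 h recovery) with and without metabolic activation, and a continuous treatment without activation. Micronuclei were scored.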

[12] = tested on: peripheral blood reticulocytes; assay: In vivo micronucleus assay of NOPA in peripheral blood reticulocytes; design: species or system Fischer 344 Big Blue rats; conditions: days 4 and 29
Outline: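 Fischer 344 Big Blue rats, six per sex per group, were given the metabolite by oral gavage once daily for 28 days at 10 mL/kg in phosphate-buffered saline, pH 7.4. Males received 0, 150, 300 or 600 mg/kg bw/day and females 0, 250, 500 or 1,000 mg/kg bw/day. Peripheral blood was sampled on days 4 and 29, and micronucleated reticulocytes were counted by flow cytometry. Kit positive-control samples were run; there was no concurrent positive group.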

[13] = 28‐day oral gavage study with toxicokinetic evaluation of NOPA; format: in vivo, CByB6F1 Hybrid mice; conditions: CByB6F1 Hybrid, mouse, plasma, oral, 700 mg/kg
CByB6F1 Hybrid mice = assay: as above; format: in vivo; conditions: both sexes
[14] = Consumer exposure calculation to NOPA

O=C(O)CCO [3‐HPA, 3‐hydroxy‐propionic acid]
Urinary metabolite, share of the dose administered [1]: 7.2%
Urinary metabolite, share of the urine radioactivity [1]: 47.5%
Urinary metabolite, share of the urine radioactivity [2]: 58%
Metabolite in epididymis [3]: 60 % TRR
Metabolite in testes [3]: 84 % TRR
Metabolite in the small intestine ([3]; females): 46.5 % of TRR
Metabolite in the small intestine ([3]; males): 34.8 % of TRR
Testicular/epididymal findings ([4]; 10 days after sc administration): absence of any testicular/epididymal abnormality

O=C(O)CCO[N+](=O)[O-] [NOPA, 3‐nitrooxypropionic acid]
Urinary metabolite, share of the urine radioactivity [2]: 20%
Nitrate esters in milk, not detectable (LOD) (ADME in a lactating goat; milk collected 0–8 h post‐dose): < 0.82 mg 3‐NOP‐equivalent/kg
Nitrate esters in milk, not detectable (LOD) (ADME in a lactating goat; milk collected 8–24 h post‐dose): < 0.43 mg 3‐NOP‐equivalent/kg
Nitrate esters in the aqueous phase of plasma, not detectable (LOD) ([5]; LOD ≤ 0.07): < 0.07 mg/kg
Nitrate esters in the aqueous milk fraction, not detectable (LOD) ([5]; LOD ≤ 0.21): < 0.21 mg/kg
Amount in urine, not detected above the LOQ ([6]; any urine sample): ≤ 0.1 % of the dose
3‐NOP and NOPA in total excreta, worst‐case scenario ([6]; dairy cows): ≤ 0.2%
Residue in milk, not found above the LOQ ([6]; in vivo): < 8 μg 3‐NOP‐equivalents/kg
Residue in tissues, not found above the LOQ ([6]; in vivo): < 21 μg 3‐NOP‐equivalents/kg
concentration at 180 min [7]: 22.3 to 207 ng/mL
concentration at 57 day [8]: < 5 ng/g
NOPA in milk, median of samples above 1 μg/kg ([9]; 80 mg 3‐NOP/kg feed DM): 1.74 µg/kg
NOPA in milk, median of samples above 1 μg/kg ([9]; 100 mg 3‐NOP/kg feed DM, 7 cows): 1.52 µg/kg
Gene mutations in bacteria [10]: induced gene mutations by base pair substitutions
Frequency of micronuclei [11]: No significant increase in the frequency of micronuclei
Incidence of MN‐RETs [12]: No significant increases in the incidence of MN‐RETs
half-life ([13]; female): 42 to 72 min
half-life ([13]; male): 30 to 84 min
Time of rapid increase of NOPA plasma concentration (CByB6F1 Hybrid mice): < 1 h
Susceptibility of Sertoli cells from dogs ([4]; ex vivo/in vitro cultures of seminiferous tubuli): not susceptible
Consumer exposure, maximum HRP ([14]; Adolescents): 0.2260 μg/kg bw per day
Consumer exposure, maximum HRP ([14]; Adults): 0.1293 μg/kg bw per day
Consumer exposure, maximum HRP ([14]; Elderly): 0.1162 μg/kg bw per day
Consumer exposure, maximum HRP ([14]; Infants): 0.4542 μg/kg bw per day
Consumer exposure, maximum HRP ([14]; Other children): 0.6 μg/kg bw per day and 0.5952 μg/kg bw per day
Consumer exposure, maximum HRP ([14]; Toddlers): 0.4674 μg/kg bw per day
Consumer exposure, maximum HRP ([14]; Very elderly): 0.1266 μg/kg bw per day
Maximum HRP as share of the established ADI ([14]; other children, ADI 1 mg/kg bw per day): 0.06%

O=C(O)C1OC(OCCCO[N+](=O)[O-])C(O)C(O)C1O (stereo not shown) [glucuronide of 3‐NOP]
Urinary metabolite, share of the urine radioactivity [2]: 11%
